Reference: ChEMBL document CHEMBL4406856, “Structure based design, synthesis and in vitro antitumour activity of tiazofurin stereoisomers with nitrogen functions at the C-2' or C-3' positions” (Eur J Med Chem, 2019)
The source made the active and inactive calls. No cut-off for these calls is given here.

What was measured:
[1] = test system: K562; assay: Induction of apoptosis in human K562 cells incubated for 24 hrs by annexin V FITC and propidium iodide staining based flow cytometry relative to control; type: functional; design: concentration or dose not given beside the values
[2] = test system: K562; assay: Potency index, ratio of tiazofurin IC50 to compound IC50 for cytotoxicity against human K562 cells incubated for 72 hrs by MTT assay; type: functional
[3] = test system: HeLa; assay: Potency index, ratio of tiazofurin IC50 to compound IC50 for cytotoxicity against human HeLa cells incubated for 72 hrs by MTT assay; type: functional
[4] = test system: K562; assay: Potency index, ratio of doxorubicin IC50 to compound IC50 for cytotoxicity against human K562 cells incubated for 72 hrs by MTT assay; type: functional
[5] = test system: K562; assay: Cell cycle arrest in human K562 cells assessed as accumulation in G2/M phase incubated for 72 hrs by propidium iodide staining based flow cytometry (reference value: 15.45%); type: functional
How it was run: (§1)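 Exponentially growing K562 cells treated for 24 or 72 h, untreated cells as control; cells stained with propidium iodide and DNA content read by flow cytometry. Phase distribution (subG1, G0/G1, S, G2/M) taken from one-parameter histograms, subG1 scored as hypodiploid, apoptotic cells.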

[6] = test system: K562; assay: Cell cycle arrest in human K562 cells assessed as accumulation in S phase incubated for 72 hrs by propidium iodide staining based flow cytometry (reference value: 36.05%); type: functional; how it was run: as §1
[7] = test system: K562; assay: Cell cycle arrest in human K562 cells assessed as accumulation in G0/G1 phase incubated for 72 hrs by propidium iodide staining based flow cytometry (reference value: 45.43%); type: functional; how it was run: as §1
[8] = test system: K562; assay: Cell cycle arrest in human K562 cells assessed as accumulation in SubG1 phase incubated for 72 hrs by propidium iodide staining based flow cytometry (reference value: 3.07%); type: functional; how it was run: as §1
[9] = test system: K562; assay: Induction of apoptosis in human K562 cells incubated for 72 hrs by annexin V FITC and propidium iodide staining based flow cytometry relative to control; type: functional; design: concentration or dose not given beside the values
How it was run: (§2)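 K562 cells treated for 72 h, stained with Annexin V-FITC/propidium iodide and analysed by flow cytometry. Apoptotic, necrotic and live fractions scored as percent of gated cells; specific apoptosis and specific necrosis calculated from these counts.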

[10] = test system: K562; assay: Induction of necrosis in human K562 cells incubated for 72 hrs by annexin V FITC and propidium iodide staining based flow cytometry relative to control; type: functional; design: concentration or dose not given beside the values; how it was run: as §2
[11] = test system: K562; assay: Induction of apoptosis in human K562 cells assessed as Bcl2 level incubated for 72 hrs by Western blot analysis (reference value: 100%); type: functional
How it was run: (§3)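 K562 cells treated for 72 h; Bcl-2, BAX, caspase 3 precursor (32 kDa), caspase 3 active subunit (18 kDa) and PARP (112 and 85 kDa) measured by Western blot and expressed as % of untreated control.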

[12] = test system: K562; assay: Induction of apoptosis in human K562 cells assessed as Bax level incubated for 72 hrs by Western blot analysis (reference value: 100%); type: functional; how it was run: as §3
[13] = test system: K562; assay: Induction of apoptosis in human K562 cells assessed as 32 kDa Caspase 3 precursor level incubated for 72 hrs by Western blot analysis (reference value: 100%); type: functional; how it was run: as §3
[14] = test system: K562; assay: Induction of apoptosis in human K562 cells assessed as 18 kDa Caspase 3 active subunit level incubated for 72 hrs by Western blot analysis (reference value: 100%); type: functional; how it was run: as §3
[15] = test system: K562; assay: Induction of apoptosis in human K562 cells assessed as 112 kDa PARP level incubated for 72 hrs by Western blot analysis (reference value: 100%); type: functional; how it was run: as §3
[16] = test system: K562; assay: Induction of apoptosis in human K562 cells assessed as 85 kDa PARP level incubated for 72 hrs by Western blot analysis (reference value: 100%); type: functional; how it was run: as §3
[17] = test system: K562; assay: Induction of apoptosis in human K562 cells assessed as reduction in cell membrane integrity at cytotoxic IC50 incubated for 72 hrs by acridine orange and ethidium bromide double staining based fluorescence microscopy; type: functional
[18] = test system: K562; assay: Genotoxicity in human K562 cells assessed as increase in DNA damage at cytotoxic IC50 incubated for 72 hrs by comet assay; type: toxicity, cell-based; details: k562, 72 h
How it was run: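 Modified alkaline comet assay: cells set in agarose on slides, electrophoresed horizontally, stained with ethidium bromide and imaged by fluorescence microscopy. 50 comets scored per sample; mean tail moment used as the DNA-damage measure.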

[19] = test system: K562; assay: Induction of necrosis in human K562 cells incubated for 24 hrs by annexin V FITC and propidium iodide staining based flow cytometry relative to control; type: functional; design: concentration or dose not given beside the values
[20] = test system: HL-60; assay: Potency index, ratio of tiazofurin IC50 to compound IC50 for cytotoxicity against human HL60 cells incubated for 72 hrs by MTT assay; type: functional
[21] = test system: HL-60; assay: Potency index, ratio of doxorubicin IC50 to compound IC50 for cytotoxicity against human HL60 cells incubated for 72 hrs by MTT assay; type: functional
[22] = test system: Raji; assay: Potency index, ratio of tiazofurin IC50 to compound IC50 for cytotoxicity against human Raji cells incubated for 72 hrs by MTT assay; type: functional
[23] = test system: K562; assay: Cell cycle arrest in human K562 cells assessed as accumulation in G2/M phase incubated for 24 hrs by propidium iodide staining based flow cytometry (reference value: 14.29%); type: functional; how it was run: as §1
[24] = test system: K562; assay: Cell cycle arrest in human K562 cells assessed as accumulation in S phase incubated for 24 hrs by propidium iodide staining based flow cytometry (reference value: 48.38%); type: functional; how it was run: as §1
[25] = test system: K562; assay: Cell cycle arrest in human K562 cells assessed as accumulation in G0/G1 phase incubated for 24 hrs by propidium iodide staining based flow cytometry (reference value: 36.28%); type: functional; how it was run: as §1
[26] = test system: K562; assay: Cell cycle arrest in human K562 cells assessed as accumulation in sub-G1 phase incubated for 24 hrs by propidium iodide staining based flow cytometry (reference value: 1.05%); type: functional; how it was run: as §1
[27] = test system: K562; assay: Cell cycle arrest in human K562 cells assessed as decrease in cell accumulation at G2/M phase incubated for 72 hrs by propidium iodide staining based flow cytometry relative to tiazofurin; type: functional; how it was run: as §1
[28] = test system: K562; assay: Antiproliferative activity against human K562 cells assessed as reduction in cell growth incubated for 72 hrs by MTT assay; type: functional, cell-based; details: K562, 72 h
How it was run: (§4)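 Colorimetric MTT assay on human tumour lines K562 (chronic myeloid leukemia), HL-60 (promyelocytic leukemia), Jurkat (T cell leukemia), Raji (Burkitt's lymphoma), HT-29 (colorectal adenocarcinoma), HeLa (cervix adenocarcinoma) and normal lung fibroblast MRC-5; cells exposed to compounds for 72 h.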

[29] = test system: HL-60; assay: Antiproliferative activity against human HL60 cells assessed as reduction in cell growth incubated for 72 hrs by MTT assay; type: functional, cell-based; details: HL-60, 72 h
How it was run: as §4, with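 “h. IC50 taken as concentration giving 50% growth inhibition versus untreated control.” for “h.”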

[30] = test system: Jurkat; assay: Antiproliferative activity against human Jurkat cells assessed as reduction in cell growth incubated for 72 hrs by MTT assay; type: functional, cell-based
How it was run: as §4, with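 “h. IC50 taken as concentration giving 50% growth inhibition versus untreated control.” for “h.”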

[31] = test system: Raji; assay: Antiproliferative activity against human Raji cells assessed as reduction in cell growth incubated for 72 hrs by MTT assay; type: functional, cell-based; how it was run: as §4
[32] = test system: HT-29; assay: Antiproliferative activity against human HT-29 cells assessed as reduction in cell growth incubated for 72 hrs by MTT assay; type: functional, cell-based; details: HT-29, 72 h
How it was run: as §4, with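 “h. IC50 taken as concentration giving 50% growth inhibition versus untreated control.” for “h.”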

[33] = test system: HeLa; assay: Antiproliferative activity against human HeLa cells assessed as reduction in cell growth incubated for 72 hrs by MTT assay; type: functional, cell-based
How it was run: as §4, with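 “h. IC50 taken as concentration giving 50% growth inhibition versus untreated control.” for “h.”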

[34] = test system: MRC5; assay: Cytotoxicity against human MRC5 cells assessed as reduction in cell viability incubated for 72 hrs by MTT assay; type: cell-based; details: MRC5, 72 h; how it was run: as §4
[35] = test system: Jurkat; assay: Potency index, ratio of tiazofurin IC50 to compound IC50 for cytotoxicity against human Jurkat cells incubated for 72 hrs by MTT assay; type: functional
[36] = test system: Jurkat; assay: Potency index, ratio of doxorubicin IC50 to compound IC50 for cytotoxicity against human Jurkat cells incubated for 72 hrs by MTT assay; type: functional
[37] = test system: Raji; assay: Potency index, ratio of doxorubicin IC50 to compound IC50 for cytotoxicity against human Raji cells incubated for 72 hrs by MTT assay; type: functional
[38] = Ratio of compound IC50 to tiazofurin IC50 for cytotoxicity against human MRC5 cells incubated for 72 hrs by MTT assay; type: cell-based; details: read-out: Ratio IC50
[39] = test system: K562; assay: Induction of apoptosis in human K562 cells incubated for 72 hrs by annexin V FITC and propidium iodide staining based flow cytometry relative to tiazofurin; type: functional; how it was run: as §2

SMILES | Activity [1] | Activity [5] | Activity [6] | Activity [7] | Activity [8] | Activity [9] | Activity [10] | Activity [11] | Activity [12] | Activity [13] | Activity [14] | Activity [15] | Activity [16] | Activity [17] | Activity [18] | Activity [19] | Activity [23] | Activity [24] | Activity [25] | Activity [26] | further results
NC(=O)c1csc([C@@H]2O[C@H](CO)[C@H](O)[C@H]2O)n1 | 11.28% | 11.6% | 32.94% | 41.86% | 13.6% | 16.69% | 21.08% | 436.51% | 180.18% | 4433.8% | 230.09% | 665.4% | 552.68% | Active | Toxic | 5.36% | 8.45% | 51% | 38.15% | 2.39% | Ratio IC50 [2]: 2 - 48; Ratio IC50 [3]: 2 - 48; Ratio IC50 [4]: 2; Ratio IC50 [20]: 2 - 48; Ratio IC50 [21]: 7; Ratio IC50 [22]: 2 - 48; fold change (FC) [27]: 2 - 2.4
CC(=O)N[C@@H]1[C@@H](O)[C@H](c2nc(C(N)=O)cs2)O[C@@H]1CO | 27.17% | 13.22% | 41.58% | 43.3% | 1.9% | 10.14% | 14.11% | 274.16% | 126.68% | 432.96% | 87.05% | 336.99% | 364.31% | Active | Toxic | 8.55% | 4.47% | 49.42% | 36.27% | 9.84% | IC50 [28]: 340 nM; IC50 [29]: 3.77 µM; IC50 [30]: 7.2 nM; IC50 [31]: 3.9 nM; IC50 [32]: 260 nM; IC50 [33]: > 100 µM; IC50 [34]: 42.4 µM; Ratio IC50 [35]: 5; Ratio IC50 [36]: 4; Ratio IC50 [22]: 1353 - 1354; Ratio IC50 [37]: 764; fold change (FC) [27]: 2 - 2.4
CC(=O)N[C@H]1[C@H](O)[C@@H](CO)O[C@H]1c1nc(C(N)=O)cs1 | 10.64% | 11.66% | 36.13% | 38.86% | 13.36% | 22.85% | 7.29% | 149.59% | 141.43% | 777.09% | 59.32% | 477.15% | 534.18% |  |  | 1.23% | 17.67% | 46.93% | 33.62% | 2.11% | IC50 [28]: 6.1 nM; IC50 [29]: 12.9 µM; IC50 [30]: > 100000 nM; IC50 [31]: 2560 nM; IC50 [32]: > 100000 nM; IC50 [33]: > 100 µM; IC50 [34]: 3.21 µM; Ratio IC50 [2]: 309; Ratio IC50 [4]: 40; selectivity ratio at 72 h [38]: 9; fold change (FC) [27]: 2 - 2.4; fold change (FC) [39]: 2
NC(=O)c1csc([C@@H]2O[C@H](CO)[C@@H](O)[C@H]2O)n1 [TIAZOFURIN] | -0.34% | 5.74% | 33.62% | 35.66% | 24.99% | 13.71% | 13.71% | 344.33% | 338.37% | 1302.79% | 89.69% | 299.68% | 214.99% | Active | Toxic | 3.76% | 7.55% | 53.16% | 37.08% | 2.22% | 
